Measured values reported in PMC6415968 (Organic letters, 2018).
pEC50, pKd: −log10 of the molar value. Converted amounts (≈) assume the structure as drawn. “And” between values parts separate entries of the source, which are not always exact repeats. Equal values may be shown once. “Also recorded” adds a separate entry of the source.

Columns and labels:
ERβ [1] = molecular target: T1, ERβ (Homo sapiens, UniProt Q92731); details: ref HsiehRW; RajanSS; SharmaSK; GreeneGL Steroids, 2008, 73, 59–68; cited from earlier work
ERβ [2] = molecular target: T1, ERβ; assay: estrogen receptor β antagonist assay; assay type: cell-based; details: concentrations up to 10 μM
[3] = tested on: MDA-MB-231 human breast cancer cells; assay: growth inhibition assay, MDA-MB-231; assay type: cell-based
In short: (§1)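 Simple growth-inhibition assay in two human cancer lines, MDA-MB-231 (breast) and AsPC-1 (pancreatic), run without a particular target in mind. Cells exposed to a range of test compound concentrations, highest 40 μM. GI50 (μM) read.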

CLK1 = CLK1 (Homo sapiens, UniProt P49759); assay: Kd determination CLK1; assay type: binding
panel of 468 kinases = assay: KINOMEscan panel of 468 kinases; assay type: binding; details: kinases bound divided by distinct kinases tested
cdc-2-like kinase CLK4 = cdc-2-like kinase CLK4 (Homo sapiens, UniProt Q9HAZ1); assay: Kd determination CLK4; assay type: binding
ERα [4] = molecular target: T2, ERα (Homo sapiens, UniProt P03372); assay: estrogen receptor α antagonist assay; assay type: cell-based; details: concentrations up to 10 μM
T2 sequence (P03372 1-595): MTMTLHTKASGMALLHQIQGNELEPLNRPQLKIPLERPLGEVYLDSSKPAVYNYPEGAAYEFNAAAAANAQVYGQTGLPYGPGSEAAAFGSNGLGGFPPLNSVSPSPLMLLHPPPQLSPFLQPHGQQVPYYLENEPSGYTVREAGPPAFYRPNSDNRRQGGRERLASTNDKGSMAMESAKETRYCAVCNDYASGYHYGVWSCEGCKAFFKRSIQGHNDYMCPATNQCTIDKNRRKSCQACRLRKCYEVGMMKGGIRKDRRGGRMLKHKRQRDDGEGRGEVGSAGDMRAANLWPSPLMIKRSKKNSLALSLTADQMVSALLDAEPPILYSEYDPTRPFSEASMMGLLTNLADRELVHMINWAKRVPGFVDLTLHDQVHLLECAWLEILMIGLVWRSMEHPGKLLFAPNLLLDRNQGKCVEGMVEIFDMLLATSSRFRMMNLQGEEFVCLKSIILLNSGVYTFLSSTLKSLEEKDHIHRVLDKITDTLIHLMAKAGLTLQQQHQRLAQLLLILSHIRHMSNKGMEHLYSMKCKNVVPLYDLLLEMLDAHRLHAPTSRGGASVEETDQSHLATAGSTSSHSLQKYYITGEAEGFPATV

ERβ [5] = molecular target: T1, ERβ; assay: estrogen receptor β agonist assay; assay type: cell-based
cells (mitosis) = assay: mitotic arrest in cells; assay type: cell-based
DYRK1A = DYRK1A (Homo sapiens, UniProt Q13627); assay: Kd determination DYRK1A; assay type: binding
ERα [6] = molecular target: T2, ERα; assay: estrogen receptor α agonist assay; assay type: cell-based; details: estrogen receptor agonism
[7] = tested on: 12 human primary cell-based systems; assay: BioMAP Diversity PLUS panel; details: comparison with reference database of >4,000 agents
[8] = tested on: AsPC-1 human tumor cell line (pancreatic cancer); assay: growth inhibition assay, AsPC-1; assay type: cell-based; details: ASPC1
In short: as §1

CLK2 = CLK2 (Homo sapiens, UniProt P49760); assay: Kd determination CLK2; assay type: binding
CLK1,2,4 = assay: established model for inhibition of CLK1,2,4 in cells; assay type: cell-based

T1 sequence (Q92731 whole entry): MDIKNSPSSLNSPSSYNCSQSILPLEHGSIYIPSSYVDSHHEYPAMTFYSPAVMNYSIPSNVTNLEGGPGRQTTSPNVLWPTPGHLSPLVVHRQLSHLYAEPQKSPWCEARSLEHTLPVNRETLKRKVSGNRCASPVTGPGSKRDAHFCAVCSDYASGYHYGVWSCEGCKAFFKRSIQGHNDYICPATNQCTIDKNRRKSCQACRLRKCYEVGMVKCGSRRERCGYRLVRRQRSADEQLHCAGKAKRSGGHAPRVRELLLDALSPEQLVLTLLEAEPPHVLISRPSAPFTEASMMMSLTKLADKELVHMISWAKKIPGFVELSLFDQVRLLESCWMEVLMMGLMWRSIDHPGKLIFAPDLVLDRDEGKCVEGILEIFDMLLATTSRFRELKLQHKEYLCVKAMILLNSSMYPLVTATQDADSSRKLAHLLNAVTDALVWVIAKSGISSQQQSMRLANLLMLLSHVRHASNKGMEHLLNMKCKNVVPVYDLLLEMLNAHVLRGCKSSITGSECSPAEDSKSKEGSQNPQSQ
CLK2, sequence (P49760 whole entry): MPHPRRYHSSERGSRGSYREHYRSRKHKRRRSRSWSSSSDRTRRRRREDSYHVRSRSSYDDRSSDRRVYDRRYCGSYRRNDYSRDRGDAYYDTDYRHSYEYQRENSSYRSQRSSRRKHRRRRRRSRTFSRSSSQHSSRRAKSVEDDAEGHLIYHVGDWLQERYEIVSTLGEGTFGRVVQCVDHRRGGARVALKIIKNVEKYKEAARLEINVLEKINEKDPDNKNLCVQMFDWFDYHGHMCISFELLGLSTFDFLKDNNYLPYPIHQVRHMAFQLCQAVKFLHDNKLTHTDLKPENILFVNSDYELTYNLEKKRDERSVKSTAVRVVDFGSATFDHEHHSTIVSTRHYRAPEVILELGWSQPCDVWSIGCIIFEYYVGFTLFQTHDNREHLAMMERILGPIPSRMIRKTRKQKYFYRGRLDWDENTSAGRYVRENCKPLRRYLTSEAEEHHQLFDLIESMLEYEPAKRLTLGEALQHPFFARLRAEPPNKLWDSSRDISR
cdc-2-like kinase CLK4, sequence (Q9HAZ1 whole entry): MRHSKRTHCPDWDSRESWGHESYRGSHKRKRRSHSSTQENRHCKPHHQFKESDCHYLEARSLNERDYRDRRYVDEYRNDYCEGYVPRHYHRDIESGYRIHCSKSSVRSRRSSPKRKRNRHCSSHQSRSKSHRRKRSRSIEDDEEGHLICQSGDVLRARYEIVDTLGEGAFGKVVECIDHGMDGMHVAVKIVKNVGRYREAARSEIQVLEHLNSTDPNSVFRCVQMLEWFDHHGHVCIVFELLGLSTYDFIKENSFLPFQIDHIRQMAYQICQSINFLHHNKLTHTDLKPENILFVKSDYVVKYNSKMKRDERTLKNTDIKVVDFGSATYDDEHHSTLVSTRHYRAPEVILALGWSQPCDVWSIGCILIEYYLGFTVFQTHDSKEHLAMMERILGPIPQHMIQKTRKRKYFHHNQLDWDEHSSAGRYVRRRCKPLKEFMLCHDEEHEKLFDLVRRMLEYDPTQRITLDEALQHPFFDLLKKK
CLK1, sequence (P49759 whole entry): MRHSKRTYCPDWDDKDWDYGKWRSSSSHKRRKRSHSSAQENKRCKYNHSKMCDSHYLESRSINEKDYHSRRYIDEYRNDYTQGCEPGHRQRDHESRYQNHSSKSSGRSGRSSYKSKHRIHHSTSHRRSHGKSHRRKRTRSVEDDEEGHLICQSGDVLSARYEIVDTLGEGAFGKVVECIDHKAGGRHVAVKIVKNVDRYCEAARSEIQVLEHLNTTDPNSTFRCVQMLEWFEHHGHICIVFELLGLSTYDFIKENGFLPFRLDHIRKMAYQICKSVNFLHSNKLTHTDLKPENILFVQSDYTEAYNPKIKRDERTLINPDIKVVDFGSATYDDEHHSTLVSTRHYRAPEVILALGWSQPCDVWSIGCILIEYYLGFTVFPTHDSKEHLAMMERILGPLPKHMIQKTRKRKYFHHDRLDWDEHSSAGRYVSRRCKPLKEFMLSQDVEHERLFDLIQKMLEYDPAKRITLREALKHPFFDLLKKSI

Row | Compound | shift in selectivity for agonism of ER-β (ERβ [1]) | antagonist activity at ERβ (ERβ [2]) | GI50 [3] [µg/mL] | pKd (CLK1) | S-score(35) (panel of 468 kinases) | pKd (cdc-2-like kinase CLK4) | antagonist activity at ERα (ERα [4]) | pEC50 (ERβ [5]) | shift in selectivity favoring agonism of ERβ over ERα in comparison to 17-β-estradiol (ERβ [5]; ERβ vs ERα, relative to 17-β-estradiol) [fold] | mitotic arrest (cells (mitosis)) | pKd (DYRK1A) | agonist potency order ERβ vs ERα (ERα [6]) | BioMAP phenotypic profile similarity to reference agents [7] | GI50 [8] | pKd (CLK2) | CLK inhibitory activity in cells (CLK1,2,4)
1 | C[C@]12CCc3c(ccc4cc(O)ccc34)[C@@H]1CC[C@@H]2O [17-β-dihydroequilenin] | related shift in selectivity for agonism of ER-β |  |  |  |  |  |  |  |  |  |  |  |  |  |  | 
2 | C[C@]12CCc3c(ccc4ccc(O)cc34)[C@@H]1C[C@@H](O)C2 [VII, estra-1,3,5(10),6,8-pentaene-2,16α-diol] |  | not showing activity as an antagonist | ~0.2 (≈ 0.745 µM) | 5.85 | 0.03 | 6.46 | not showing activity as an antagonist | 7.68 | ~4 | arrests cells in mitosis; also recorded: induces mitotic arrest in cells | 5.70 | potency for ERβ > ERα | favorable comparison to both 17-β estradiol (a dual ERα and ERβ agonist) as well as 2-methoxyestradiol; also recorded: correlation with several microtubule targeting agents (combretastatin A4, 2-methoxyestradiol and paclitaxel); also recorded: related to the clinically relevant microtubule-targeting agent paclitaxel; also recorded: phenotypically related to paclitaxel | ~0.5 µg/mL and 2 µM | 5.70 | no evidence of CLK inhibitory activity in cells
